Test results reported in ChEMBL document CHEMBL1828568, “Novel imaging agents for β-amyloid plaque based on the N-benzoylindole core” (Bioorg Med Chem Lett, 2011).
Blank lines part the entries; values can stand above or below the compound they belong to.

Assays:
[1] = Binding affinity to amyloid beta fibrils
Outline: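 Competitive binding to Aβ1–40 aggregates, with [125I]TZDM as the radiolabeled reference ligand displaced by unlabeled test compound. Run in triplicate and reported as mean ± SD.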

[2] = Octanol-phosphate buffer partition coefficient, log D of the compound at pH 7.4; format: physicochemical
Outline: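 Radioiodinated tracer partitioned between n-octanol and PBS at pH 7.4; log D reported as mean ± SD.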

[3] = test system: Blood; experiment: Biodistribution in Kunming mouse blood at 1 uCi, iv after 2 mins by gamma counting; format: ADME, organism-based; conditions: in vivo
Outline: (§1)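 125I-labeled tracer given intravenously to normal mice. Organs and blood were sampled at 2, 15, 30, 60, 120 and 240 min after injection. Uptake is expressed as % ID/g, averaged over 5 mice ± SD.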

[4] = test system: Blood; experiment: Biodistribution in Kunming mouse blood at 1 uCi, iv after 15 mins by gamma counting; format: ADME, organism-based; conditions: in vivo, 0.25 h; outline: as §1
[5] = test system: Blood; experiment: Biodistribution in Kunming mouse blood at 1 uCi, iv after 30 mins by gamma counting; format: ADME, organism-based; conditions: in vivo, 0.5 h; outline: as §1
[6] = test system: Blood; experiment: Biodistribution in Kunming mouse blood at 1 uCi, iv after 60 mins by gamma counting; format: ADME, organism-based; conditions: in vivo, 1 h; outline: as §1
[7] = test system: Blood; experiment: Biodistribution in Kunming mouse blood at 1 uCi, iv after 120 mins by gamma counting; format: ADME, organism-based; conditions: in vivo, 2 h; outline: as §1
[8] = test system: Blood; experiment: Biodistribution in Kunming mouse blood at 1 uCi, iv after 240 mins by gamma counting; format: ADME, organism-based; conditions: in vivo, 4 h; outline: as §1
[9] = test system: Brain; experiment: Biodistribution in Kunming mouse brain at 1 uCi, iv after 2 mins by gamma counting; format: ADME, organism-based; conditions: in vivo; outline: as §1
[10] = test system: Brain; experiment: Biodistribution in Kunming mouse brain at 1 uCi, iv after 15 mins by gamma counting; format: ADME, organism-based; conditions: in vivo, 0.25 h; outline: as §1
[11] = test system: Brain; experiment: Biodistribution in Kunming mouse brain at 1 uCi, iv after 30 mins by gamma counting; format: ADME, organism-based; conditions: in vivo, 0.5 h; outline: as §1
[12] = test system: Brain; experiment: Biodistribution in Kunming mouse brain at 1 uCi, iv after 60 mins by gamma counting; format: ADME, organism-based; conditions: in vivo, 1 h; outline: as §1
[13] = test system: Brain; experiment: Biodistribution in Kunming mouse brain at 1 uCi, iv after 120 mins by gamma counting; format: ADME, organism-based; conditions: in vivo, 2 h; outline: as §1
[14] = test system: Brain; experiment: Biodistribution in Kunming mouse brain at 1 uCi, iv after 240 mins by gamma counting; format: ADME, organism-based; conditions: in vivo, 4 h; outline: as §1
[15] = test system: Heart; experiment: Biodistribution in Kunming mouse heart at 1 uCi, iv after 2 mins by gamma counting; format: ADME, organism-based; conditions: in vivo; outline: as §1
[16] = test system: Heart; experiment: Biodistribution in Kunming mouse heart at 1 uCi, iv after 15 mins by gamma counting; format: ADME, organism-based; conditions: in vivo, 0.25 h; outline: as §1
[17] = test system: Heart; experiment: Biodistribution in Kunming mouse heart at 1 uCi, iv after 30 mins by gamma counting; format: ADME, organism-based; conditions: in vivo, 0.5 h; outline: as §1
[18] = test system: Heart; experiment: Biodistribution in Kunming mouse heart at 1 uCi, iv after 60 mins by gamma counting; format: ADME, organism-based; conditions: in vivo, 1 h; outline: as §1
[19] = test system: Heart; experiment: Biodistribution in Kunming mouse heart at 1 uCi, iv after 120 mins by gamma counting; format: ADME, organism-based; conditions: in vivo, 2 h; outline: as §1
[20] = test system: Heart; experiment: Biodistribution in Kunming mouse heart at 1 uCi, iv after 240 mins by gamma counting; format: ADME, organism-based; conditions: in vivo, 4 h; outline: as §1
[21] = test system: Liver; experiment: Biodistribution in Kunming mouse liver at 1 uCi, iv after 2 mins by gamma counting; format: ADME, organism-based; conditions: in vivo; outline: as §1
[22] = test system: Liver; experiment: Biodistribution in Kunming mouse liver at 1 uCi, iv after 15 mins by gamma counting; format: ADME, organism-based; conditions: in vivo, 0.25 h; outline: as §1
[23] = test system: Liver; experiment: Biodistribution in Kunming mouse liver at 1 uCi, iv after 30 mins by gamma counting; format: ADME, organism-based; conditions: in vivo, 0.5 h; outline: as §1
[24] = test system: Liver; experiment: Biodistribution in Kunming mouse liver at 1 uCi, iv after 60 mins by gamma counting; format: ADME, organism-based; conditions: in vivo, 1 h; outline: as §1
[25] = test system: Liver; experiment: Biodistribution in Kunming mouse liver at 1 uCi, iv after 120 mins by gamma counting; format: ADME, organism-based; conditions: in vivo, 2 h; outline: as §1
[26] = test system: Liver; experiment: Biodistribution in Kunming mouse liver at 1 uCi, iv after 240 mins by gamma counting; format: ADME, organism-based; conditions: in vivo, 4 h; outline: as §1
[27] = test system: Spleen; experiment: Biodistribution in Kunming mouse spleen at 1 uCi, iv after 2 mins by gamma counting; format: ADME, organism-based; conditions: in vivo; outline: as §1
[28] = test system: Spleen; experiment: Biodistribution in Kunming mouse spleen at 1 uCi, iv after 15 mins by gamma counting; format: ADME, organism-based; conditions: in vivo, 0.25 h; outline: as §1
[29] = test system: Spleen; experiment: Biodistribution in Kunming mouse spleen at 1 uCi, iv after 30 mins by gamma counting; format: ADME, organism-based; conditions: in vivo, 0.5 h; outline: as §1
[30] = test system: Spleen; experiment: Biodistribution in Kunming mouse spleen at 1 uCi, iv after 60 mins by gamma counting; format: ADME, organism-based; conditions: in vivo, 1 h
Outline: (§2)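 Radioiodinated tracers given intravenously to normal mice; organs taken at 2, 15, 30, 60, 120 and 240 min after injection. Uptake expressed as % ID/g, mean ± SD of 5 mice; stomach values carry a table footnote.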

[31] = test system: Spleen; experiment: Biodistribution in Kunming mouse spleen at 1 uCi, iv after 120 mins by gamma counting; format: ADME, organism-based; conditions: in vivo, 2 h; outline: as §1
[32] = test system: Spleen; experiment: Biodistribution in Kunming mouse spleen at 1 uCi, iv after 240 mins by gamma counting; format: ADME, organism-based; conditions: in vivo, 4 h; outline: as §1
[33] = test system: Lung; experiment: Biodistribution in Kunming mouse lung at 1 uCi, iv after 2 mins by gamma counting; format: ADME, organism-based; conditions: in vivo; outline: as §1
[34] = test system: Lung; experiment: Biodistribution in Kunming mouse lung at 1 uCi, iv after 15 mins by gamma counting; format: ADME, organism-based; conditions: in vivo, 0.25 h; outline: as §1
[35] = test system: Lung; experiment: Biodistribution in Kunming mouse lung at 1 uCi, iv after 30 mins by gamma counting; format: ADME, organism-based; conditions: in vivo, 0.5 h; outline: as §1
[36] = test system: Lung; experiment: Biodistribution in Kunming mouse lung at 1 uCi, iv after 60 mins by gamma counting; format: ADME, organism-based; conditions: in vivo, 1 h; outline: as §1
[37] = test system: Lung; experiment: Biodistribution in Kunming mouse lung at 1 uCi, iv after 120 mins by gamma counting; format: ADME, organism-based; conditions: in vivo, 2 h; outline: as §1
[38] = test system: Lung; experiment: Biodistribution in Kunming mouse lung at 1 uCi, iv after 240 mins by gamma counting; format: ADME, organism-based; conditions: in vivo, 4 h; outline: as §1
[39] = test system: Kidney; experiment: Biodistribution in Kunming mouse kidney at 1 uCi, iv after 2 mins by gamma counting; format: ADME, organism-based; conditions: in vivo; outline: as §1
[40] = test system: Kidney; experiment: Biodistribution in Kunming mouse kidney at 1 uCi, iv after 15 mins by gamma counting; format: ADME, organism-based; conditions: in vivo, 0.25 h; outline: as §1
[41] = test system: Kidney; experiment: Biodistribution in Kunming mouse kidney at 1 uCi, iv after 30 mins by gamma counting; format: ADME, organism-based; conditions: in vivo, 0.5 h; outline: as §1
[42] = test system: Kidney; experiment: Biodistribution in Kunming mouse kidney at 1 uCi, iv after 60 mins by gamma counting; format: ADME, organism-based; conditions: in vivo, 1 h; outline: as §1
[43] = test system: Kidney; experiment: Biodistribution in Kunming mouse kidney at 1 uCi, iv after 120 mins by gamma counting; format: ADME, organism-based; conditions: in vivo, 2 h; outline: as §1
[44] = test system: Kidney; experiment: Biodistribution in Kunming mouse kidney at 1 uCi, iv after 240 mins by gamma counting; format: ADME, organism-based; conditions: in vivo, 4 h; outline: as §1
[45] = test system: Stomach; experiment: Biodistribution in Kunming mouse stomach assessed per organ at 1 uCi, iv after 2 mins by gamma counting; format: ADME, organism-based; conditions: in vivo; outline: as §2
[46] = test system: Stomach; experiment: Biodistribution in Kunming mouse stomach assessed per organ at 1 uCi, iv after 15 mins by gamma counting; format: ADME, organism-based; conditions: in vivo, 0.25 h; outline: as §2
[47] = test system: Stomach; experiment: Biodistribution in Kunming mouse stomach assessed per organ at 1 uCi, iv after 30 mins by gamma counting; format: ADME, organism-based; conditions: in vivo, 0.5 h; outline: as §2
[48] = test system: Stomach; experiment: Biodistribution in Kunming mouse stomach assessed per organ at 1 uCi, iv after 60 mins by gamma counting; format: ADME, organism-based; conditions: in vivo, 1 h; outline: as §2
[49] = test system: Stomach; experiment: Biodistribution in Kunming mouse stomach assessed per organ at 1 uCi, iv after 120 mins by gamma counting; format: ADME, organism-based; conditions: in vivo, 2 h; outline: as §2
[50] = test system: Stomach; experiment: Biodistribution in Kunming mouse stomach assessed per organ at 1 uCi, iv after 240 mins by gamma counting; format: ADME, organism-based; conditions: in vivo, 4 h; outline: as §2
[51] = test system: Muscle tissue; experiment: Biodistribution in Kunming mouse muscle at 1 uCi, iv after 2 mins by gamma counting; format: ADME, organism-based; conditions: in vivo; outline: as §1
[52] = test system: Muscle tissue; experiment: Biodistribution in Kunming mouse muscle at 1 uCi, iv after 15 mins by gamma counting; format: ADME, organism-based; conditions: in vivo, 0.25 h; outline: as §1
[53] = test system: Muscle tissue; experiment: Biodistribution in Kunming mouse muscle at 1 uCi, iv after 30 mins by gamma counting; format: ADME, organism-based; conditions: in vivo, 0.5 h; outline: as §1
[54] = test system: Muscle tissue; experiment: Biodistribution in Kunming mouse muscle at 1 uCi, iv after 60 mins by gamma counting; format: ADME, organism-based; conditions: in vivo, 1 h; outline: as §1
[55] = test system: Muscle tissue; experiment: Biodistribution in Kunming mouse muscle at 1 uCi, iv after 120 mins by gamma counting; format: ADME, organism-based; conditions: in vivo, 2 h; outline: as §1
[56] = test system: Muscle tissue; experiment: Biodistribution in Kunming mouse muscle at 1 uCi, iv after 240 mins by gamma counting; format: ADME, organism-based; conditions: in vivo, 4 h; outline: as §1

Ki [1]: 44.4 nM
SMILES: CC(C)Cc1ccc([C@H](C)C(=O)O)cc1 [DEXIBUPROFEN]

logD [2]: 2.32
Drug uptake [3]: 13.91 % ID/g
Drug uptake [4]: 5.82 % ID/g
Drug uptake [5]: 4.9 % ID/g
Drug uptake [6]: 3.79 % ID/g
Drug uptake [7]: 3.12 % ID/g
Drug uptake [8]: 2.78 % ID/g
Drug uptake [9]: 2.19 % ID/g
Drug uptake [10]: 2.29 % ID/g
Drug uptake [11]: 1.6 % ID/g
Drug uptake [12]: 1.04 % ID/g
Drug uptake [13]: 0.42 % ID/g
Drug uptake [14]: 0.21 % ID/g
Drug uptake [15]: 12.64 % ID/g
Drug uptake [16]: 3.52 % ID/g
Drug uptake [17]: 2.45 % ID/g
Drug uptake [18]: 1.53 % ID/g
Drug uptake [19]: 1.21 % ID/g
Drug uptake [20]: 1.17 % ID/g
Drug uptake [21]: 24.76 % ID/g
Drug uptake [22]: 18.05 % ID/g
Drug uptake [23]: 14.05 % ID/g
Drug uptake [24]: 12.3 % ID/g
Drug uptake [25]: 9.3 % ID/g
Drug uptake [26]: 7.65 % ID/g
Drug uptake [27]: 6 % ID/g
Drug uptake [28]: 8.04 % ID/g
Drug uptake [29]: 7.12 % ID/g
Drug uptake [30]: 7.16 % ID/g
Drug uptake [31]: 6.18 % ID/g
Drug uptake [32]: 4.45 % ID/g
Drug uptake [33]: 21.76 % ID/g
Drug uptake [34]: 11.13 % ID/g
Drug uptake [35]: 9.05 % ID/g
Drug uptake [36]: 6.39 % ID/g
Drug uptake [37]: 4.31 % ID/g
Drug uptake [38]: 2.95 % ID/g
Drug uptake [39]: 12.01 % ID/g
Drug uptake [40]: 9.31 % ID/g
Drug uptake [41]: 8.21 % ID/g
Drug uptake [42]: 5.71 % ID/g
Drug uptake [43]: 4.21 % ID/g
Drug uptake [44]: 4.05 % ID/g
Drug uptake [45]: 0.71 %ID
Drug uptake [46]: 4.06 %ID
Drug uptake [47]: 4.92 %ID
Drug uptake [48]: 5 %ID
Drug uptake [49]: 5.31 %ID
Drug uptake [50]: 4.14 %ID
Drug uptake [51]: 2.73 % ID/g
Drug uptake [52]: 2.62 % ID/g
Drug uptake [53]: 1.63 % ID/g
Drug uptake [54]: 1.3 % ID/g
Drug uptake [55]: 0.65 % ID/g
Drug uptake [56]: 0.92 % ID/g
SMILES: COc1ccc(/C=C/C(=O)n2ccc3cc([125I])ccc32)cc1
